# Screening results as filed in PubChem BioAssay.
# Only some compounds are listed: those with a hit (about 2.4% of all), similar ones and a draw of the others.
# E-selectin induc – E-selectin induction in HUVECs, primary screen, imaging, HUVEC, immunofluorescence imaging, single point; P16581; 260,000 compounds, 0.37% hits; activation, % at 7.58 µM; AID 686992, 2013; normalized: neutral wells 0, TNF-alpha wells 100;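 active means mean E-selectin-positive cell signal at least 10% of the positive control, reached in at least 60% of replicates, without over 20% cell loss; inconclusive means no rule given, readout overlaps actives, possibly toxicity-flagged; inactive means the rest, including those meeting only one limit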
#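 assay system = HUVEC, human umbilical vein endothelial cells | input = 3,000 HUVEC seeded per well | medium = EGM-2 growth medium on 0.1% gelatin-coated wells | dosing = one compound dose added by pin transfer | signal = immunofluorescence imaging | read-out basis = % PE-positive cells | control set = TNF-alpha, DMSO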
# Ecoli rRNA inh – reduced GFP signal of wild-type E. coli, primary screen, bacterial rRNA inhibitor project, GFP/RFP fluorescence, OD600, single point; E. coli WT GFP vs humanized-ribosome RFP mutants, 24 h; stronger effect = lower value; DMSO median 0, no signal -100; GFP signal change (wild-type ribosome), % (no concentration beside the values); 350,000 compounds, 1.6% hits; AID 720706, 2013;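 active means significant combined selectivity score with lowered wild-type GFP, culture density cut under 30%, mutant RFP and density less affected; inactive means any of these conditions unmet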
# LGR2 antag – inhibitors of bursicon-induced LGR2 CRE-luciferase signal, primary screen, cell-based, HEK293, CRE-luciferase reporter, bursicon stimulation; Drosophila bursicon receptor LGR2 (rickets); bursicon-stimulated, 4 h; inhibition, % at 9.99 µM; 380,000 compounds, 0.35% hits;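 active means drop in luminescence signal, shown as inhibition above about 50% in the replicate tests, limit read from the data, passing the limit was not always enough; inconclusive means probably only some replicates passing the limit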;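 further: agonist challenge used bursicon conditioned medium at about half maximal strength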
# EWS-Fli inh – EWS/Fli-driven NR0B1 reporter inhibitors, primary screen, A673 cells, NR0B1 luciferase, luminescence, MLPCN library; viability-normalised; inhibition, % at 12.6 µM; 350,000 compounds, 0.67% hits;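 active means mean inhibition of at least 50% after viability correction, with every replicate also passing that limit; inconclusive means mean reaches 50% but only one of two replicates passes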;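 further: firefly luciferase signal divided by Alamar Blue viability fluorescence both relative to DMSO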
# AID977621 – growth inhibition of wild-type GFP E. coli, dose response, H69 mutant RFP, cherry-pick | activity change, negative = inhibition at 50 µM | 1,900 tested, under 10 active | E. coli wild-type GFP strain growth, fluorescence, 24 h | AID 977621, 2014 | shares compounds with Ecoli rRNA inh;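 active means Wild-type ribosome reporter drop at least double the humanized mutant ribosome reporter drop, growth loss under a set limit; inconclusive means no clear call, values can overlap the other calls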;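 further: wild-type GFP and H69 mutant RFP strains grown together 50/50 in each well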
# AID977628 – E. coli growth inhibition, wild-type GFP versus h24 humanized RFP strain, dose response, h24 mutant RFP vs wild-type GFP, cherry-pick; shares compounds with Ecoli rRNA inh; E. coli WT GFP strain growth, fluorescence, 24 h; activity change, negative = inhibition at 50 µM; 1,900 tested, under 10 active;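 active means compound lowering the normal-ribosome reporter at least twice as much as the humanized-ribosome reporter, growth loss under a set limit; inconclusive means no clear call, values can overlap the other calls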;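 further: wild-type GFP and h24 humanized RFP strains co-cultured 1 to 1 per well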
# Numbers stand for hits; i = inactive; ? = inconclusive; nt = no result given.
SMILES,E-selectin induc,Ecoli rRNA inh,LGR2 antag,EWS-Fli inh,AID977621,AID977628
CN1CCC(c2c[nH]c3ccccc23)C1 (stereo not given),i,-23,i,i,i,?
O=C1CNC[C@H]2[C@@H](c3ccc(Br)cc3)[C@H](CO)N12,i,i,i,i,nt,nt
c1ccc(Nc2ccc3ccccc3c2)cc1,nt,-24,i,i,i,i
Nc1c(C(=O)NCCN2CCOCC2)c2nc3ccccc3nc2n1Cc1ccccc1,i,-36,i,i,nt,?
C[C@]12CCC(=O)C[C@H]1CC[C@@H]1[C@@H]2CC[C@]2(C)C(=O)CC[C@@H]12,nt,-27,i,i,nt,?
Cc1nc2ccc(Br)cc2c(=O)n1-c1ccc([N+](=O)[O-])c(C(F)(F)F)c1,i,-19,?,i,i,i
O=C(c1cccc(Cl)c1)C1CCCN(Cc2cccc3cnccc23)C1 (stereo not given),i,i,i,i,nt,nt
C/C=C/c1ccc(C2[C@@H]3CN(Cc4nccs4)C[C@H]2N3)cc1 (stereo not given in full),i,i,i,i,nt,nt
COCCNC(=O)c1c(N)n(Cc2ccco2)c2nc3ccccc3nc12,nt,nt,i,nt,nt,nt
